Converted amounts (≈) assume the structure as drawn. The source made the active and inactive calls. No cut-off for these calls is given here.
Experiments:
[1] = Drug metabolism in assay cell medium assessed as compound racemization measured within 24 hrs; type: physicochemical
Summary of the method: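 Compound held in the same cell medium used for the H929 R10-1 antiproliferation assay; enantiomer levels followed by chiral monitoring over 24 h.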

[2] = Cmax in Sprague-Dawley rat at 10 mg/kg, po; type: ADME, organism-based; parameters: dose 10 mg/kg, route oral; details: in vivo
Summary of the method: (§1)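 Sprague-Dawley rats given 10 mg/kg orally as a suspension in 0.5% CMC / 0.25% Tween-80 / water; plasma exposure followed.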

[3] = AUC (0 to infinity) in monkey at 3 mg/kg, po; type: ADME, organism-based, Macaca mulatta; parameters: dose 3 mg/kg, route oral, time infinity; details: rhesus monkey, in vivo
[4] = Drug metabolism in monkey assessed as compound racemization at 3 mg/kg, po relative to compound AUC; type: ADME, organism-based, Macaca mulatta; details: rhesus monkey, in vivo
[5] = Cmax in monkey at 3 mg/kg, po; type: ADME, organism-based, Macaca mulatta; parameters: dose 3 mg/kg, route oral; details: rhesus monkey, in vivo
[6] = target: Protein cereblon/DNA damage-binding protein 1 (Homo sapiens, UniProt Q96SW2); assay: Displacement of Cy5-conjugated CELMoD from N-terminal 6-His tagged CRBN (1 to 442 residues) (unknown origin)/DDB1 (1 to 1140 residues) (unknown origin) incubated for 10 mins by FRET assay; type: protein assay
[7] = AUC (0 to infinity) in Sprague-Dawley rat at 10 mg/kg, po; type: ADME, organism-based; parameters: dose 10 mg/kg, route oral, time infinity; details: in vivo; summary of the method: as §1
[8] = Solubility of the compound at pH 5; type: physicochemical; details: buffer
[9] = Antitumor activity against human NCI-H929-1051 cells xenografted in CB17 SCID mouse assessed as reduction in tumor volume at 1 mg/kg, po qd for 21 days measured post last dose by caliper method relative to control; type: functional; parameters: scale not given: the % may be the effect or the level left
Summary of the method: (§2)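 Female CB17 SCID mice, 6-8 weeks old, were inoculated subcutaneously with 10×10⁶ NCI-H929-1051 cells, which had been expanded in 10 μM lenalidomide. At about 150 mm³ the mice were randomized (n=8-10/group) and dosed orally once daily for 21 days, with a vehicle control group. Tumors were measured by caliper twice weekly and volume was taken as width²×length/2. Final volumes were taken after the last dose. Data are mean ± SEM.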

[10] = Oral bioavailability in Sprague-Dawley rat at 10 mg/kg; type: ADME, organism-based; details: in vivo; summary of the method: as §1
[11] = Clearance in Sprague-Dawley rat at 2 mg/kg, iv; type: ADME, organism-based; details: in vivo
Homo sapiens [12] = species: Homo sapiens; assay: Induction of apoptosis in lenalidomide-resistant human H929-R10-1 cells assessed as p27 stabilization at 1 to 100 nM after 72 hrs by Western blot analysis; type: functional
Summary of the method: (§3)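 H929 R10-1 cells treated with DMSO or compound (1–100 nM) for 72 h, washed in PBS, lysed in NP-40/Tris pH 8 buffer with protease and phosphatase inhibitors; clarified lysates immunoblotted for p27, cleaved caspase-1, -3, -7 and cleaved PARP, with β-tubulin, using fluorescent secondary antibodies.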

Homo sapiens [13] = species: Homo sapiens; assay: Induction of apoptosis in lenalidomide-resistant human H929-R10-1 cells assessed as increase in cleaved caspase3 level at 1 to 100 nM after 72 hrs by Western blot analysis; type: functional; summary of the method: as §3
[14] = Tmax in Sprague-Dawley rat at 10 mg/kg, po; type: ADME, organism-based; details: in vivo; summary of the method: as §1
[15] = Antitumor activity against human NCI-H929-1051 cells xenografted in CB17 SCID mouse assessed as reduction in tumor volume at 3 mg/kg, po qd for 21 days measured post last dose by caliper method relative to control; type: functional; parameters: scale not given: the % may be the effect or the level left; summary of the method: as §2
[16] = Efflux ratio of permeability across apical to basolateral side in human Caco2 cells; type: ADME, cell-based; details: Caco-2
[17] = Metabolic stability in human liver S9 fraction assessed as parent compound remaining after 60 mins; type: ADME, subcellular; details: read-out: Stability
Summary of the method: (§4)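 Compound incubated with human or rat liver S9 fraction; percent parent remaining at 60 min.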

Homo sapiens [18] = species: Homo sapiens; assay: Induction of apoptosis in lenalidomide-resistant human H929-R10-1 cells assessed as increase in cleaved caspase7 level at 1 to 100 nM after 72 hrs by Western blot analysis; type: functional; summary of the method: as §3
[19] = Antitumor activity against human NCI-H929-1051 cells xenografted in CB17 SCID mouse assessed as reduction in tumor volume at 10 mg/kg, po qd for 21 days measured post last dose by caliper method relative to control; type: functional; parameters: scale not given: the % may be the effect or the level left; summary of the method: as §2
Homo sapiens [20] = species: Homo sapiens; assay: Induction of apoptosis in lenalidomide-resistant human H929-R10-1 cells assessed as increase in cleaved PARP level after 72 hrs by Western blot analysis; type: functional; summary of the method: as §3
Homo sapiens [21] = species: Homo sapiens; assay: Induction of apoptosis in lenalidomide-resistant human H929-R10-1 cells assessed as caspase3 induction at 1 nM measured over 150 hrs by live cell imaging analysis; type: functional
Summary of the method: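 Lenalidomide-refractory H929 R10-1 cells treated at 1 nM to 1 μM; caspase-3 induction quantified by live cell imaging over 150 h.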

Homo sapiens [22] = species: Homo sapiens; assay: Induction of apoptosis in lenalidomide-resistant human H929-R10-1 cells assessed as increase in cleaved caspase1 level at 1 to 100 nM after 72 hrs by Western blot analysis; type: functional; summary of the method: as §3
[23] = Metabolic stability in rat liver S9 fraction assessed as parent compound remaining after 60 mins; type: ADME, subcellular; details: read-out: Stability; summary of the method: as §4

Q: Which Drug metabolism [1] does the source give for `N#Cc1ccc(N2CCN(Cc3ccc(COc4cccc5c4CN([C@@H]4CCC(=O)NC4=O)C5=O)cc3)CC2)c(F)c1` here?
A: Metabolite_Detected

Q: What about the Cmax [2] of the same compound?
A: 60 nM

Q: And the AUC(0-inf) [3]?
A: 0.1 µM·h

Q: And the Drug metabolism [4]?
A: < 9%

Q: What about the Cmax [5] of the same compound?
A: 16 nM

Q: And the IC50 [6]?
A: 4510 nM

Q: And the AUC(0-inf) [7]?
A: 0.5 µM·h

Q: For `N#Cc1ccc(N2CCN(Cc3ccc(COc4cccc5c4CN([C@H]4CCC(=O)NC4=O)C5=O)cc3)CC2)c(F)c1` [MEZIGDOMIDE], which solubility [8] is on record?
A: 90 µg/mL (≈ 159 µM)

Q: And the Drug metabolism [1]?
A: Metabolite_Detected

Q: And the Activity [9]?
A: 75.3%

Q: What about the Cmax [2] of the same compound?
A: 3200 nM

Q: And the bioavailability [10]?
A: 38%

Q: And the AUC(0-inf) [3]?
A: 1.1 µM·h

Q: What about the clearance [11] of the same compound?
A: 6.8 mL/min/kg

Q: What about the Activity (Homo sapiens [12]) of the same compound?
A: Active

Q: What about the Activity (Homo sapiens [13]) of the same compound?
A: Active

Q: What about the Tmax [14] of the same compound?
A: 48 min

Q: What about the Activity [15] of the same compound?
A: 83.8%

Q: And the Cmax [5]?
A: 220 nM

Q: And the IC50 [6]?
A: 30 nM

Q: And the efflux ratio [16]?
A: 1

Q: And the remaining at 1 h [17]?
A: 99%

Q: And the Activity (Homo sapiens [18])?
A: Active

Q: What about the AUC(0-inf) [7] of the same compound?
A: 16.4 µM·h

Q: What about the Activity [19] of the same compound?
A: 85.7%

Q: And the Activity (Homo sapiens [20])?
A: Active

Q: What about the Activity (Homo sapiens [21]) of the same compound?
A: Active

Q: What about the Activity (Homo sapiens [22]) of the same compound?
A: Active

Q: And the remaining at 1 h [23]?
A: 100%
